Measured values taken from ChEMBL document CHEMBL3351942, “Rexinoids isolated from Sophora tonkinensis with a gene expression profile distinct from the synthetic rexinoid bexarotene” (J Nat Prod, 2014).
Active and inactive are the calls of the source. No cut-off for these calls is given here.

What was measured:
[1] = Activation of LXR in mouse C2C12 cells assessed as induction of ApoE mRNA expression at 10 uM after 24 hrs by quantitative RT-PCR analysis; assay type: cell-based
Summary of the method: (§1)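 C2C12 myoblasts grown in DMEM/10% FBS, differentiated at confluence in 2% horse serum, medium changed every other day for 5 days; myotubes treated 24 h with or without T0901317 (1 μM). Total RNA, DNase-treated, oligo(dT) RT from 0.5 μg, SYBR green qPCR; normalized to β-actin (delta-delta Ct), fold over vehicle; mean ± SD of four determinants, one of two experiments.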

[2] = Activation of LXR in mouse C2C12 cells assessed as induction of ABCA1 mRNA expression at 10 uM after 24 hrs by quantitative RT-PCR analysis; assay type: cell-based; summary of the method: as §1
[3] = target: T1, Retinoic acid receptor RXR-gamma (Homo sapiens) (UniProt P48443); assay: Binding affinity to RXRgamma (unknown origin) by receptor-SRC1 cofactor complex formation assay
T1 sequence (whole entry): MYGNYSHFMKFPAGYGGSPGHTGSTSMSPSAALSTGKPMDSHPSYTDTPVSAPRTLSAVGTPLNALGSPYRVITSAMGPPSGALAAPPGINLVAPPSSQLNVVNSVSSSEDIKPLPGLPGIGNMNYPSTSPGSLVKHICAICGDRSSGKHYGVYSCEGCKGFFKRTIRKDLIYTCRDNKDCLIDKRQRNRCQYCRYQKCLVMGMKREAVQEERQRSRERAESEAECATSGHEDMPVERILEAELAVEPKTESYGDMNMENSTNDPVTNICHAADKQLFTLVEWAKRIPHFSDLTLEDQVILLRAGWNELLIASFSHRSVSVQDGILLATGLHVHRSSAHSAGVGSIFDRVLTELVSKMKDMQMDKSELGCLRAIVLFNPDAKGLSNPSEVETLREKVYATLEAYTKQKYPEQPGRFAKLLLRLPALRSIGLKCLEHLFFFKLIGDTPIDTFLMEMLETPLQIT
Summary of the method: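 Ligand-dependent binding of RXR isotype to coactivator SRC-1 in an NR cofactor kit, detected with HRP-conjugated anti-RXR antibody at OD450. The full agonist CD3254 defined 100% and vehicle 0%. Efficacy was taken as maximum B/Bmax% and potency as EC50.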

[4] = species: Homo sapiens; assay: Activation of PPARgamma/RXR heterodimer in human hepatoma cells assessed as increase in ANGPTL4 mRNA level at 10 uM by quantitative RT-PCR analysis; assay type: cell-based
Summary of the method: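 HLE human hepatoma cells (DMEM, 10% FBS, 37 °C, 5% CO2) treated with or without rosiglitazone; ANGPTL4 mRNA by SYBR green qRT-PCR, β-actin-normalized delta-delta Ct, fold vs vehicle; means ± SD of three determinants, representative of three experiments.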

[5] = Activation of LXR in mouse C2C12 cells assessed as induction of ApoD mRNA expression at 10 uM after 24 hrs in presence of T0901317 by quantitative RT-PCR analysis; assay type: cell-based; summary of the method: as §1
[6] = tested on: F9; assay: Activation of RAR/RXR heterodimer in mouse F9 cells assessed as increase in CYP26A1 mRNA level at 10 uM by quantitative RT-PCR analysis; assay type: cell-based
Summary of the method: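 F9 teratocarcinoma cells on 0.2% gelatin-coated dishes in DMEM/10% FBS; 24 h exposure with or without atRA (0.1 μM). CYP26A1 mRNA by qRT-PCR normalized to β-actin, fold vs vehicle; means ± SD of three determinants, one of three experiments; ANOVA/Bonferroni.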

[7] = Activation of LXR in mouse C2C12 cells assessed as induction of ApoD mRNA expression at 10 uM after 24 hrs by quantitative RT-PCR analysis; assay type: cell-based; summary of the method: as §1
[8] = Activation of LXR in mouse C2C12 cells assessed as induction of ApoE mRNA expression at 10 uM after 24 hrs in presence of T0901317 by quantitative RT-PCR analysis; assay type: cell-based; summary of the method: as §1
[9] = Activation of LXR in mouse C2C12 cells assessed as induction of FAS mRNA expression at 10 uM after 24 hrs in presence of T0901317 by quantitative RT-PCR analysis; assay type: cell-based; summary of the method: as §1
[10] = target: T2, Peroxisome proliferator-activated receptor delta (Mus musculus) (UniProt P35396); assay: Activation of PPARdelta in mouse C2C12 cells assessed as induction of FABP3 mRNA expression at 10 uM after 24 hrs in presence of GW501516 by quantitative RT-PCR analysis; assay type: cell-based
T2 sequence (whole entry): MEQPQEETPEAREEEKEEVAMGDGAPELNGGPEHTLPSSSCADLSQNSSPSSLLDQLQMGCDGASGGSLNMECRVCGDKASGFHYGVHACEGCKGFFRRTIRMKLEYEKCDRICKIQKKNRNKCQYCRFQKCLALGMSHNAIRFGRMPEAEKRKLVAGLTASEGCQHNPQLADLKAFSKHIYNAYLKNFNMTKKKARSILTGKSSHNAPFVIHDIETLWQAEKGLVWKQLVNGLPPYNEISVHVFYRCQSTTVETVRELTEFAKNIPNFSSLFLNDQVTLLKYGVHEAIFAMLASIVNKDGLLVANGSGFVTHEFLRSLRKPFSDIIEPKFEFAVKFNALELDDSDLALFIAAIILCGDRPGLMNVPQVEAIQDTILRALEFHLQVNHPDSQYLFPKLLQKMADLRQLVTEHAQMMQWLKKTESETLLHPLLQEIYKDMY
Summary of the method: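 Differentiated C2C12 myotubes (2% horse serum, 5 days) exposed 24 h with or without PPARδ agonist GW501516 (1 μM). mRNA quantified by SYBR green real-time RT-PCR, normalized to β-actin by delta-delta Ct, and expressed as fold induction vs vehicle; means ± SD of four determinants from one of two independent experiments; one-way ANOVA with Bonferroni.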

- Activity [3]: inactive
- Activity [10]: Active
Structure (SMILES): CC(C)=CCc1cc([C@@H]2CC(=O)c3ccc(O)c(CC=C(C)C)c3O2)cc2c1OC(C(C)(C)O)C2 (stereo not given in full)
- Activity [1]: Active
- Activity [2]: Active
- Activity [4]: Active
- Activity [5]: inactive
- Activity [6]: Active
- Activity [7]: Active
- Activity [8]: Active
- Activity [9]: inactive
